Data: PMC11871391 (Journal of Diabetes Investigation, 2024)

What was measured:
[1] = format: in vivo, human; details: weekly dosing interval at steady state, Japanese T1D
In short: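 Japanese adults (20–64 y) with T1D got subcutaneous thigh doses once weekly around 20:00 for 8 weeks. The constant weekly dose was seven times the run-in daily glargine U100 dose, with glargine top-up in weeks 1–2. Blood was sampled from the first dose to 35 days after the last. Total serum drug (albumin-bound plus unbound) was measured by validated specific immunoassay. AUC was by linear trapezoid over 0–168 h; t½ was log(2)/λz by linear regression.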

[2] = tested on: Japanese individuals with type 1 diabetes; format: in vivo, human; details: weekly dosing interval at steady state, Japanese T1D
In short: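 Steady-state clamps (target 6.7 mmol/L) ran 24–48 h and 150–168 h after the final weekly dose. Before the clamp, glucose had to stay within ±20% from 60 to 30 min prior, within ±10% in the last 30 min, and fluctuate ≤0.3 mmol/L in the final 10 min. GIR was Loess-smoothed (factor 0.25). A per-participant PK/PD model simulated the daily effect across the full week.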

[3] = tested on: Japanese individuals with type 1 diabetes; test: Safety evaluation during treatment periods; format: in vivo, human; details: Japanese T1D; for rate of nocturnal Level 2 hypoglycemia / rate of overall Level 2 hypoglycemia (plasma glucose <3.0 mmol/L): glucose clamps excluded; for rate of overall Level 2 hypoglycemia (plasma glucose <3.0 mmol/L): from SMPG
In short: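 Randomized crossover in Japanese adults with T1D: once-weekly test insulin for 8 weeks and once-daily glargine U100 for 14 days, both with bolus aspart. Safety covered AEs, vital signs, ECG, physical exam and laboratory tests, with clinically significant findings recorded as AEs. Hypoglycemia (Level 2, <3.0 mmol/L; Level 3, severe) and hyperglycemia (>16.7 mmol/L) were identified from SMPG. Events were expressed per patient-year of exposure and summarized descriptively.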

[4] = White individuals; cited from earlier work
[5] = tested on: insulin receptor; details: cited from earlier work
[6] = tested on: individuals with T1D; details: trials with degludec in T1D; cited from earlier work

insulin icodec
day of maximum exposure [1]: Day 1 | day of maximum glucose-lowering effect [2]: Day 2 | rate of hyperglycemia (plasma glucose >16.7 mmol/L) [3]: 33.6 episodes per PYE | severe (Level 3) hypoglycemic episodes [3]: no severe (Level 3) hypoglycemic episodes | rate of nocturnal Level 2 hypoglycemia [3]: 7.8 episodes per PYE | rate of overall Level 2 hypoglycemia (plasma glucose <3.0 mmol/L) [3]: 37.3 episodes per PYE | half-life [4]: approximately 1 week | affinity for the insulin receptor [5]: low affinity

insulin glargine U100 [reference compound]
rate of hyperglycemia (plasma glucose >16.7 mmol/L) [3]: 36.5 episodes per PYE | severe (Level 3) hypoglycemic episodes [3]: no severe (Level 3) hypoglycemic episodes | rate of nocturnal Level 2 hypoglycemia [3]: 9.4 episodes per PYE | rate of overall Level 2 hypoglycemia (plasma glucose <3.0 mmol/L) [3]: 30.6 episodes per PYE

insulin degludec
rate of clinically significant or severe hypoglycemia previously reported [6]: 42.5–88.3 episodes per PYE
